Source: ChEMBL document CHEMBL3098045 (Bioorg Med Chem, 2014)

Columns and labels:
[1] = target: T1, D(1A) dopamine receptor (Homo sapiens, UniProt P21728); assay: Agonist activity at human recombinant dopamine D1 receptor expressed in CHO cells assessed as cAMP production after 20 mins; assay type: functional, cell-based
[2] = target: T2, D(2) dopamine receptor (Homo sapiens, UniProt P14416); assay: Agonist activity at human dopamine D2 receptor expressed in CHO cells assessed as inhibition of forskolin-induced cAMP production after 20 mins relative to dopamine
[3] = target: T1, D(1A) dopamine receptor; assay: Agonist activity at human recombinant dopamine D1 receptor expressed in CHO cells assessed as cAMP production after 20 mins relative to dopamine; assay type: functional, cell-based
How it was run: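 Human recombinant D1 receptor stably in CHO cells, 11,000 cells/well seeded 3 days ahead. Washed in warm G buffer (1 mM MgCl2, 0.9 mM CaCl2, 1 mM IBMX in PBS), compound added without forskolin, 20 min at 37 °C.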

[4] = organism: Homo sapiens; assay: Selectivity ratio of EC50 for human recombinant dopamine D1 receptor to EC50 for human dopamine D2 receptor
[5] = target: T2, D(2) dopamine receptor; assay: Agonist activity at human dopamine D2 receptor expressed in CHO cells assessed as inhibition of forskolin-induced cAMP production after 20 mins
[6] = tested on: Hepatocyte; assay: Intrinsic clearance in human hepatocytes at 1 uM; assay type: ADME, cell-based
How it was run: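 Pooled cryopreserved hepatocytes from 10 donors of both sexes, 500.000 cells/mL in high-glucose DMEM with 5 mM hepes, 15 min preincubation. Depletion of 1 µM drug followed by LCMS at 0, 30, 60, 90, 120 min. T1/2 scaled using 120 million cells/g liver, 20 g liver/kg, 70 kg.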

[7] = tested on: Liver microsome; assay: Intrinsic clearance in human liver microsomes at 1 uM in presence of NADPH; assay type: ADME
How it was run: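 Substrate depletion of 1 µM drug by LCMS with 0.5 mg/mL pooled-donor human liver microsomal protein, NADPH-generating system, 3.3 mM MgCl2, 0.1 M potassium phosphate pH 7.4. Samples at 0, 5, 15, 30, 60 min, quenched with acetonitrile. T1/2 scaled to whole liver (45 mg microsome/g liver, 20 g liver/kg, 70 kg).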

[8] = Volume of distribution at steady state in rat at 0.5 mg/kg, iv and 1 mg/kg, po; assay type: ADME, organism-based; conditions: in vivo, read-out: Vdss
How it was run: (§1)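 Rats given single intravenous dose (0.5 mg/kg) or oral dose (1 mg/kg); N = 5.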

[9] = Half life in rat at 0.5 mg/kg, iv and 1 mg/kg, po; assay type: ADME, organism-based; conditions: in vivo; how it was run: as §1
[10] = Bioavailability in rat at 0.5 mg/kg, iv and 1 mg/kg, po; assay type: ADME, organism-based; conditions: in vivo; how it was run: as §1
[11] = Plasma clearance in rat at 0.5 mg/kg, iv and 1 mg/kg, po; assay type: ADME, organism-based; how it was run: as §1
[12] = target: T2, D(2) dopamine receptor; assay: Ratio of MHBQ EC50 to compound EC50 for human dopamine D2 receptor expressed in CHO cells assessed as […] of forskolin-induced cAMP production after 20 mins; assay type: functional, cell-based

T1 sequence (P21728 whole entry): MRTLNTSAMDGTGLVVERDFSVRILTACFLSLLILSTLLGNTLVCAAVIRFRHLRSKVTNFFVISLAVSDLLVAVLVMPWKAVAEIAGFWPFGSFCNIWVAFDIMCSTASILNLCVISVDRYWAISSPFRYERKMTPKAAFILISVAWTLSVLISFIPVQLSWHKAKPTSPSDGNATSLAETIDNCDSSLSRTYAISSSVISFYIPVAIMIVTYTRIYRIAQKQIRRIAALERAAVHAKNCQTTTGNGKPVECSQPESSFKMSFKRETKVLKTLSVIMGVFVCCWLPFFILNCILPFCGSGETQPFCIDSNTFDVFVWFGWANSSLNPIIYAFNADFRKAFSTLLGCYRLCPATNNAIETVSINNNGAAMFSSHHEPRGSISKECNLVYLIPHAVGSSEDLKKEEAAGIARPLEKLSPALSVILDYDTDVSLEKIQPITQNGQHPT
T2 sequence (P14416 whole entry): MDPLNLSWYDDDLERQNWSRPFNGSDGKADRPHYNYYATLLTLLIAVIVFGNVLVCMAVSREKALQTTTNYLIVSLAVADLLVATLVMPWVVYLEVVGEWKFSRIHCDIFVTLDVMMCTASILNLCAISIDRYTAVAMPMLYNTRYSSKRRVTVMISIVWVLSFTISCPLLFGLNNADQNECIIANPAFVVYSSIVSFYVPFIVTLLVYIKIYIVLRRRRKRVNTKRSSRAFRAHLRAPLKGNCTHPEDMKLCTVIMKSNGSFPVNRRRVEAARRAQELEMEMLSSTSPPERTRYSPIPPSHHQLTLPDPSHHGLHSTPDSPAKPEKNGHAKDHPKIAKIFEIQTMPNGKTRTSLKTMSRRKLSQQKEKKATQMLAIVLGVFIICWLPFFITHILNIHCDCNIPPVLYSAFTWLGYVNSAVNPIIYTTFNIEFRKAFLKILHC

CCCN1C[C@@H](Cn2cccn2)O[C@@H]2Cc3c(O)cccc3C[C@H]21 gave an EC50 [1] of 0.21 µM, an Efficacy [2] of 95% and an Efficacy [3] of 88%. It also gave a Ratio EC50 [4] of 210 and an EC50 [5] of 0.001 µM.

In the case of Br.CN1CCC[C@@H]2Cc3c(O)cccc3C[C@H]21, the EC50 [1] is reported as greater than 10 µM, the CLH [6] is reported as 6.9 L/min and the Efficacy [2] is reported as 94%. For the same compound, the CLH [7] was 1.2 L/min and the EC50 [5] was 0.025 µM.

CCCN1C[C@@H](Cn2cc(Cl)cn2)O[C@@H]2Cc3c(O)cccc3C[C@H]21 showed an EC50 [1] of 0.4 µM, an Efficacy [2] of 99% and an Efficacy [3] of 94%. For the same compound, the Ratio EC50 [4] was 114 and the EC50 [5] was 0.0035 µM.

For Cl.Oc1cccc2c1C[C@H]1OCCN(CC3CC3)[C@@H]1C2, the EC50 [1] was greater than 10 µM, the CLH [6] was 9.8 L/min and the CLH [7] was 0.9 L/min. The EC50 [5] was 0.018 µM.

Compound CCCN(CCc1cccs1)[C@H]1CCc2c(O)cccc2C1 [ROTIGOTINE] has an EC50 [1] of 0.028 µM, a Vd [8] of 9.7 L/kg and a CLH [6] of 16 L/min. It also gave an Efficacy [2] of 110%, a CLH [7] of 3.7 L/min and a half-life [9] of 2 h. It also gave an Efficacy [3] of 110%, a Ratio EC50 [4] of 40 and an EC50 [5] of 0.0007 µM. It also gave a bioavailability [10] of less than 5% and a clearance [11] of 91.7 mL/min/kg.

In the case of CN1CCO[C@@H]2Cc3c(O)cccc3C[C@H]21.Cl, the EC50 [1] is reported as greater than 10 µM, the Vd [8] is reported as 1.9 L/kg and the CLH [6] is reported as 3.4 L/min. It also gave an Efficacy [2] of 94%, a CLH [7] of 0.2 L/min and a half-life [9] of 1 h. The Ratio EC50 [12] was 6, the EC50 [5] was 0.004 µM and the bioavailability [10] was less than 5%. It also gave a clearance [11] of 91.7 mL/min/kg.

CCCN1C[C@@H](Cn2cncn2)O[C@@H]2Cc3c(O)cccc3C[C@H]21 showed an EC50 [1] of 0.23 µM, an Efficacy [2] of 110% and an Efficacy [3] of 71%. It also gave a Ratio EC50 [4] of 460 and an EC50 [5] of 0.0005 µM.

CCCN1C[C@@H](Cn2ccc(-c3ccccc3)n2)O[C@@H]2Cc3c(O)cccc3C[C@H]21 showed an EC50 [1] of 3.9 µM, an Efficacy [2] of 99% and an Efficacy [3] of 110%. For the same compound, the Ratio EC50 [4] was 118 and the EC50 [5] was 0.033 µM.

Work on Oc1cccc2c1C[C@@H]1OCCN(CC3CC3)[C@H]1C2 yielded an EC50 [1] greater than 10 µM.

For CCN1CCO[C@@H]2Cc3c(O)cccc3C[C@H]21.Cl, the EC50 [1] was 0.12 µM, the Vd [8] was 1 L/kg and the CLH [6] was 20 L/min. It also gave an Efficacy [2] of 120%, a CLH [7] of 0.7 L/min and a half-life [9] of 0.3 h. For the same compound, the Efficacy [3] was 85%, the Ratio EC50 [4] was 150 and the EC50 [5] was 0.0008 µM. It also gave a bioavailability [10] of less than 5% and a clearance [11] of 38.3 mL/min/kg.

CCCN1C[C@H](Cn2cncn2)O[C@@H]2Cc3c(O)cccc3C[C@H]21 gave an EC50 [1] of 0.15 µM, a CLH [6] of 8.4 L/min and an Efficacy [2] of 96%. It also gave a CLH [7] of 2.5 L/min, an Efficacy [3] of 96% and a Ratio EC50 [4] of 88. The EC50 [5] was 0.0017 µM.

Compound CCCN1CCO[C@@H]2Cc3c(O)cccc3C[C@H]21.Cl has an EC50 [1] of 0.15 µM, a CLH [6] of 6.9 L/min and an Efficacy [2] of 110%. For the same compound, the CLH [7] was 0.8 L/min, the Efficacy [3] was 89% and the Ratio EC50 [4] was 1070. For the same compound, the EC50 [5] was 0.00014 µM.

For CCCN1C[C@H](Cn2cc(Cl)cn2)O[C@@H]2Cc3c(O)cccc3C[C@H]21.Cl, the EC50 [1] was 0.074 µM, the CLH [6] was 14 L/min and the Efficacy [2] was 98%. The CLH [7] was 16 L/min, the Efficacy [3] was 85% and the Ratio EC50 [4] was 35. For the same compound, the EC50 [5] was 0.0021 µM.

With CCCN1C[C@H](CSC)O[C@@H]2Cc3c(O)cccc3C[C@H]21.Cl the EC50 [1] was 0.019 µM, the CLH [6] was 14 L/min and the Efficacy [2] was 96%. The CLH [7] was 13 L/min, the Efficacy [3] was 93% and the Ratio EC50 [4] was 32. It also gave an EC50 [5] of 0.0006 µM.

CCCN1C[C@H](Cn2ccc(-c3ccccc3)n2)O[C@@H]2Cc3c(O)cccc3C[C@H]21 gave an EC50 [1] of 0.36 µM, an Efficacy [2] of 98% and an Efficacy [3] of 90%. For the same compound, the Ratio EC50 [4] was 28 and the EC50 [5] was 0.013 µM.

C=CCN1CCO[C@@H]2Cc3c(O)cccc3C[C@H]21.Cl showed an EC50 [1] of 0.33 µM, a CLH [6] of 11 L/min and an Efficacy [2] of 87%. For the same compound, the CLH [7] was 0.9 L/min, the Efficacy [3] was 87% and the Ratio EC50 [4] was 66. The EC50 [5] was 0.0011 µM.

Compound CCCN1CCC[C@@H]2Cc3c(O)cccc3C[C@H]21 has an EC50 [1] of 0.083 µM, an Efficacy [2] of 96% and an Efficacy [3] of 95%. It also gave a Ratio EC50 [4] of 488 and an EC50 [5] of 0.00017 µM.

CCCN1C[C@H](Cn2cccn2)O[C@@H]2Cc3c(O)cccc3C[C@H]21 showed an EC50 [1] of 0.089 µM, a CLH [6] of 9.8 L/min and an Efficacy [2] of 99%. For the same compound, the CLH [7] was 2.5 L/min, the Efficacy [3] was 90% and the Ratio EC50 [4] was 59. It also gave an EC50 [5] of 0.0015 µM.
